In brackets after ≈: the same amount, converted by molar mass. Activity calls are given as the source filed them.
What was measured:
Escherichia coli [1] = assay: Antimicrobial activity against Escherichia coli isolate AMG1 24 hrs biofilms at 0.03 ug/ml to 0.12 ug/ml after 24 hrs by microtiter plate count method; format: functional, organism-based
In short: (§1)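 Microtiter plate biofilms grown 24 h, then exposed 24 h to a range of norfloxacin concentrations. Survival counted as CFU and expressed as percent of 10^8 CFU/ml for each strain.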

Escherichia coli [2] = assay: Antimicrobial activity against Escherichia coli isolate AMG1 24 hrs biofilms after 24 hrs relative to control; format: functional; in short: as §1
Escherichia coli [3] = assay: Antimicrobial activity against Escherichia coli isolate AMG1 24 hrs biofilms at 350 ug/ml after 1 hr by microtiter plate count method; format: functional
In short: (§2)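 Biofilms were grown 24 h in microtiter plate wells and exposed to penicillin G at 350 μg/ml for 1 h. Viability was counted by CFU plating and compared with untreated control biofilms grown identically. Values are averages of at least three independent determinations ±1 standard deviation. Strain differences were tested by two-tailed Student's t test.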

Escherichia coli [4] = assay: Antimicrobial activity against wild type Escherichia coli isolate AMG1 grown as planktonic cells after 24 hrs by spectrophotometric method; format: functional; conditions: AMG1, 24 h
In short: (§3)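 Wells with 100 and 200 μl LB inoculated to OD600 0.06 and grown 24 h at 37°C without shaking. Medium then replaced with LB containing penicillin G (0–250 μg/ml) for 24 h, and growth read by OD. MIC for planktonic cells and MICadh for biofilm taken as the concentration giving 50% growth reduction versus unexposed control. Biofilm contribution derived from the 100/200 μl OD relation.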

Escherichia coli [5] = assay: Antimicrobial activity against tetracycline-resistant Escherichia coli U1 rapA mutant grown as biofilms after 24 hrs by spectrophotometric method; format: functional; conditions: U1, 24 h; in short: as §3
Escherichia coli [6] = assay: Antimicrobial activity against kanamycin-resistant Escherichia coli K-12 M1 W3110 deltarapA mutant flow cell-generated 24 hrs biofilms at 350 ug/ml after 1 hr using BacLight staining by CSLM; format: functional
In short: (§4)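 Biofilms grown 24 h in Plexiglas flow cells on M9-Casamino Acid medium under flow. Penicillin G 350 μg/ml in flowing medium for 1 h; controls kept on medium alone. LIVE/DEAD BacLight (Syto9/propidium iodide) injected, flow halted 5 min, then rinsed. CSLM images thresholded. Survival taken as green/(red+green) fluorescence relative to untreated controls.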

Escherichia coli [7] = assay: Antimicrobial activity against kanamycin-resistant Escherichia coli K-12 M1 W3110 deltarapA mutant 24 hrs biolflim at 350 ug/ml after 1 hr by microtiter plate count method; format: functional, organism-based
In short: (§5)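 Biofilms grown 24 h in microtiter plate wells, then exposed to penicillin G at 350 μg/ml for 1 h. Viability by plate count (CFU) against untreated controls. At least three independent determinations, mean ±1 SD. Strain differences tested by Student's two-tailed t test.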

Escherichia coli [8] = assay: Antimicrobial activity against tetracycline-resistant Escherichia coli U1 rapA mutant grown as planktonic cells after 24 hrs by spectrophotometric method; format: functional; conditions: U1, 24 h; in short: as §3
Escherichia coli [9] = assay: Antimicrobial activity against kanamycin-resistant Escherichia coli K-12 M2 W3110 deltayhcQ mutant 24 hrs biolflim at 350 ug/ml after 1 hr using BacLight staining; format: functional; in short: as §4
Escherichia coli [10] = assay: Antimicrobial activity against wild type Escherichia coli isolate AMG1 grown as biofilms after 24 hrs by spectrophotometric method; format: functional; conditions: AMG1, 24 h
In short: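 Triplicate microtiter wells held 100 and 200 μl LB, inoculated at OD600 0.06 and grown 24 h at 37°C without shaking. Liquid was replaced with LB containing penicillin G at 0–250 μg/ml, and growth was read by plate reader 24 h later. The biofilm contribution came from an equation correlating the two volumes' OD. MICadh is the concentration giving 50% growth reduction versus unexposed control.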

Escherichia coli [11] = assay: Antimicrobial activity against kanamycin-resistant Escherichia coli U6 deltayhcQ mutant 24 hrs biofilms at 350 ug/ml after 1 hr by microtiter plate count method; format: functional; in short: as §5
Escherichia coli [12] = assay: Antimicrobial activity against wild type Escherichia coli K-12 flow cell-generated 24 hrs biofilms at 350 ug/ml after 1 hr using BacLight staining by CSLM; format: functional
In short: (§6)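 Penicillin G 350 μg/ml was given in flowing medium for 1 h, with controls kept on antibiotic-free flow. LIVE/DEAD BacLight was stopped in place for 5 min and then rinsed. CSLM green/(red+green) integrated intensity, thresholded, gave percent survival versus untreated controls.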

Escherichia coli [13] = assay: Antimicrobial activity against tetracycline-resistant Escherichia coli U1 rapA mutant nylon membrane cultivated 24 hrs biofilms at 350 ug/ml after 1 hr; format: functional
In short: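 Nylon membranes (1×1 cm) in LB inoculated at OD600 0.1 and grown 24 h at 37°C. Medium replaced with LB ± penicillin G 350 μg/ml for 1 h. Membranes rinsed and vortexed 2 min in M9 salts, then diluted and plated in quadruplicate on LB agar for CFU.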

Escherichia coli [14] = assay: Antimicrobial activity against tetracycline-resistant Escherichia coli U1 rapA mutant flow cell-generated 24 hrs biofilms using BacLight staining by CSLM; format: functional, organism-based; in short: as §4
Escherichia coli [15] = assay: Antimicrobial activity against tetracycline-resistant Escherichia coli U1 rapA mutant 24 hrs biofilms assessed as viability at 350 ug/ml after 1 hr by microtiter plate count method; format: functional; in short: as §5
Escherichia coli [16] = assay: Antimicrobial activity against wild type Escherichia coli K-12 24 hrs biolflim at 350 ug/ml after 1 hr by microtiter plate count method; format: functional, organism-based; in short: as §2
Escherichia coli [17] = assay: Antimicrobial activity against Escherichia coli AMG1 isolate 24 hrs flow cell-generated biofilms using BacLight staining by CSLM; format: functional, organism-based; in short: as §6

CCn1cc(C(=O)O)c(=O)c2cc(F)c(N3CCNCC3)cc21
Activity (Escherichia coli [1]): Active

O=C(N[C@H](CO)[C@H](O)c1ccc([N+](=O)[O-])cc1)C(Cl)Cl [CHLORAMPHENICOL]
Activity (Escherichia coli [2]): 40%

CC1(C)S[C@@H]2[C@H](NC(=O)Cc3ccccc3)C(=O)N2[C@H]1C(=O)O [PENICILLIN G]
Activity (Escherichia coli [3]): 35% | MIC (Escherichia coli [4]): 50 µg/mL (≈ 150 µM) | MIC (Escherichia coli [5]): 125 µg/mL (≈ 374 µM) | Activity (Escherichia coli [6]): 71% | Activity (Escherichia coli [7]): Active | MIC (Escherichia coli [8]): 50 µg/mL (≈ 150 µM) | Activity (Escherichia coli [9]): 31% | MIC (Escherichia coli [10]): 250 µg/mL (≈ 748 µM) | Activity (Escherichia coli [11]): 55% | Activity (Escherichia coli [12]): 22% | Activity (Escherichia coli [13]): 30% | Activity (Escherichia coli [14]): Active | Activity (Escherichia coli [15]): 71% | Activity (Escherichia coli [16]): Active | Activity (Escherichia coli [17]): inactive

GENTAMICIN
Activity (Escherichia coli [2]): 40%

Source: ChEMBL document CHEMBL1137020, “Role of the rapA gene in controlling antibiotic resistance of Escherichia coli biofilms” (2007)
